Assay results from ChEMBL document CHEMBL2040727, “Substituted thiazoles VI. Synthesis and antitumor activity of new 2-acetamido- and 2 or 3-propanamido-thiazole analogs” (2012).

What was measured:
Type in all cases: functional
[1] = tested on: MOLT-4; assay: Growth inhibition of human MOLT4 cells at 10 uM after 48 hrs by coulter counter analysis; conditions: MOLT-4, 48 h, read-out: GI
Summary of the method: (§1)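 Single-dose NCI 60-line panel screen of test compounds. Cells grown in RPMI 1640 with 10% FBS. Compounds dissolved in DMSO, then diluted in phosphate buffer saline (final DMSO below 1%). Wells run in duplicate at 6 × 10⁴ cells/ml. Controls held PBS and DMSO at matching dilutions. Incubation 48 h at 37 °C under humidified 5% CO2. Cells diluted tenfold in saline and counted by Coulter counter. Percent growth inhibition taken from mean-graph of treated-cell growth.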

[2] = tested on: RPMI-8226; assay: Growth inhibition of human RPMI8226 cells at 10 uM after 48 hrs by coulter counter analysis; conditions: RPMI-8226, 48 h, read-out: GI; summary of the method: as §1
[3] = tested on: SR; assay: Growth inhibition of human SR cells at 10 uM after 48 hrs by coulter counter analysis; conditions: read-out: GI
Summary of the method: (§2)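 Single-dose screen in the NCI 60 cell line panel. Cells grown in RPMI 1640 with 10% FBS. Compounds dissolved in DMSO and diluted in phosphate buffered saline, final DMSO under 1%. Duplicate wells seeded from culture at 6 × 10⁴ cells/ml. Incubated 48 h at 37 °C, humidified, 5% CO2. Cells diluted tenfold in saline and Coulter-counted. Percent growth inhibition computed against PBS/DMSO controls.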

[4] = tested on: A549; assay: Growth inhibition of human A549/ATCC cells at 10 uM after 48 hrs by coulter counter analysis; conditions: A549, 48 h, read-out: GI; summary of the method: as §1
[5] = tested on: NCI-H226; assay: Growth inhibition of human NCI-H226 cells at 10 uM after 48 hrs by coulter counter analysis; conditions: NCI-H226, 48 h, read-out: GI; summary of the method: as §1
[6] = tested on: NCI-H322M; assay: Growth inhibition of human NCI-H322M cells at 10 uM after 48 hrs by coulter counter analysis; conditions: read-out: GI; summary of the method: as §1
[7] = tested on: NCI-H460; assay: Growth inhibition of human NCI-H460 cells at 10 uM after 48 hrs by coulter counter analysis; conditions: NCI-H460, 48 h, read-out: GI; summary of the method: as §1
[8] = tested on: NCI-H522; assay: Growth inhibition of human NCI-H522 cells at 10 uM after 48 hrs by coulter counter analysis; conditions: NCI-H522, 48 h, read-out: GI; summary of the method: as §1
[9] = tested on: COLO 205; assay: Growth inhibition of human COLO205 cells at 10 uM after 48 hrs by coulter counter analysis; conditions: COLO 205, 48 h, read-out: GI; summary of the method: as §1
[10] = tested on: HCC 2998; assay: Growth inhibition of human HCC2998 cells at 10 uM after 48 hrs by coulter counter analysis; conditions: HCC 2998, 48 h, read-out: GI; summary of the method: as §1
[11] = tested on: HCT-116; assay: Growth inhibition of human HCT116 cells at 10 uM after 48 hrs by coulter counter analysis; conditions: HCT-116, 48 h, read-out: GI; summary of the method: as §1
[12] = tested on: HCT-15; assay: Growth inhibition of human HCT15 cells at 10 uM after 48 hrs by coulter counter analysis; conditions: HCT-15, 48 h, read-out: GI; summary of the method: as §1
[13] = tested on: HT-29; assay: Growth inhibition of human HT-29 cells at 10 uM after 48 hrs by coulter counter analysis; conditions: HT-29, 48 h, read-out: GI; summary of the method: as §1
[14] = tested on: KM12; assay: Growth inhibition of human KM12 cells at 10 uM after 48 hrs by coulter counter analysis; conditions: KM12, 48 h, read-out: GI; summary of the method: as §1
[15] = tested on: SW-620; assay: Growth inhibition of human SW620 cells at 10 uM after 48 hrs by coulter counter analysis; conditions: SW-620, 48 h, read-out: GI; summary of the method: as §2
[16] = tested on: SF-268; assay: Growth inhibition of human SF268 cells at 10 uM after 48 hrs by coulter counter analysis; conditions: SF-268, 48 h, read-out: GI; summary of the method: as §1
[17] = tested on: SF-539; assay: Growth inhibition of human SF539 cells at 10 uM after 48 hrs by coulter counter analysis; conditions: SF-539, 48 h, read-out: GI; summary of the method: as §1
[18] = tested on: SNB-75; assay: Growth inhibition of human SNB75 cells at 10 uM after 48 hrs by coulter counter analysis; conditions: SNB-75, 48 h, read-out: GI; summary of the method: as §2
[19] = tested on: LOX IMVI; assay: Growth inhibition of human LOXIMVI cells at 10 uM after 48 hrs by coulter counter analysis; conditions: read-out: GI; summary of the method: as §1
[20] = tested on: M14; assay: Growth inhibition of human M14 cells at 10 uM after 48 hrs by coulter counter analysis; conditions: M14, 48 h, read-out: GI; summary of the method: as §1
[21] = tested on: MDA-MB-435; assay: Growth inhibition of human MDA-MB-435 cells at 10 uM after 48 hrs by coulter counter analysis; conditions: MDA-MB-435, 48 h, read-out: GI; summary of the method: as §1
[22] = tested on: SK-MEL-28; assay: Growth inhibition of human SK-MEL-28 cells at 10 uM after 48 hrs by coulter counter analysis; conditions: SK-MEL-28, 48 h, read-out: GI; summary of the method: as §1
[23] = tested on: SK-MEL-5; assay: Growth inhibition of human SK-MEL-5 cells at 10 uM after 48 hrs by coulter counter analysis; conditions: SK-MEL-5, 48 h, read-out: GI; summary of the method: as §1
[24] = tested on: IGROV-1; assay: Growth inhibition of human IGROV1 cells at 10 uM after 48 hrs by coulter counter analysis; conditions: IGROV-1, 48 h, read-out: GI; summary of the method: as §1
[25] = tested on: OVCAR-4; assay: Growth inhibition of human OVCAR4 cells at 10 uM after 48 hrs by coulter counter analysis; conditions: OVCAR-4, 48 h, read-out: GI; summary of the method: as §1
[26] = Growth inhibition of human NCI-ADR-RES cells at 10 uM after 48 hrs by coulter counter analysis; conditions: read-out: GI; summary of the method: as §1
[27] = tested on: 786-0; assay: Growth inhibition of human 786-0 cells at 10 uM after 48 hrs by coulter counter analysis; conditions: 786-0, 48 h, read-out: GI; summary of the method: as §1
[28] = tested on: ACHN; assay: Growth inhibition of human ACHN cells at 10 uM after 48 hrs by coulter counter analysis; conditions: read-out: GI; summary of the method: as §1
[29] = tested on: CAKI-1; assay: Growth inhibition of human Caki1 cells at 10 uM after 48 hrs by coulter counter analysis; conditions: CAKI-1, 48 h, read-out: GI; summary of the method: as §1
[30] = tested on: RXF 393; assay: Growth inhibition of human RXF393 cells at 10 uM after 48 hrs by coulter counter analysis; conditions: RXF 393, 48 h, read-out: GI; summary of the method: as §1
[31] = tested on: PC-3; assay: Growth inhibition of human PC3 cells at 10 uM after 48 hrs by coulter counter analysis; conditions: PC-3, 48 h, read-out: GI; summary of the method: as §1
[32] = tested on: DU-145; assay: Growth inhibition of human DU145 cells at 10 uM after 48 hrs by coulter counter analysis; conditions: DU-145, 48 h, read-out: GI; summary of the method: as §1
[33] = tested on: MCF7; assay: Growth inhibition of human MCF7 cells at 10 uM after 48 hrs by coulter counter analysis; conditions: MCF7, 48 h, read-out: GI; summary of the method: as §1
[34] = tested on: MDA-MB-231; assay: Growth inhibition of human MDA-MB-231 cells at 10 uM after 48 hrs by coulter counter analysis; conditions: MDA-MB-231, 48 h, read-out: GI; summary of the method: as §1
[35] = Growth inhibition of human Hs 578T cells at 10 uM after 48 hrs by coulter counter analysis; conditions: read-out: GI; summary of the method: as §1
[36] = tested on: CCRF-CEM; assay: Growth inhibition of human CCRF-CEM cells at 10 uM after 48 hrs by coulter counter analysis; conditions: read-out: GI; summary of the method: as §1

Measured: inhibition of growth at 10 µM

Cc1csc(NC(=O)C(C)N2CCN(C)CC2)n1 (configuration not stated)
46.4%: [19]
12.1%: [1]
25.5%: [12] | [20]
35.6%: [33]
66.3%: [8]
11.2%: [21]
11.3%: [23]
41.1%: [36]
16.2%: [25]
13.3%: [34]
< 10%: [2] | [3] | [4] | [5] | [6] | [7] | [9] | [10] | [13] | [14] | [15] | [16] | [17] | [18] | [22] | [24] | [26] | [27] | [28] | [29] | [30] | [31] | [32] | [35]
30.1%: [11]

Cc1cnc(NC(=O)CN2CCN(C)CC2)s1
51.8%: [3]
< 10%: [1] | [2] | [4] | [5] | [6] | [7] | [8] | [9] | [10] | [11] | [12] | [13] | [14] | [15] | [16] | [17] | [18] | [19] | [20] | [21] | [22] | [23] | [24] | [25] | [26] | [27] | [28] | [29] | [30] | [31] | [32] | [33] | [34] | [35]
75.5%: [36]
